# IMP-1 inhibitor: IMP-1 metallo-beta-lactamase inhibitors, primary screen, biochemical, epi-absorbance readout, Pseudomonas aeruginosa enzyme; purified IMP-1, nitrocefin hydrolysis, epi-absorbance fluorescence; inhibition, % at 5.6 µM; metallo-beta-lactamase IMP-1 (Pseudomonas aeruginosa); 290,000 compounds, 0.45% hits;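 active means inhibition above the mean plus 3 SD of all compounds in the same screening run, cut at about 4.5% in these data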;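 further: 0% = IMP-1 with DMSO and 100% = DMSO wells lacking enzyme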
#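 System: Purified IMP-1 | Read-out basis: Percent enzyme inhibition | Controls: IMP-1 with DMSO as 0%, enzyme-free DMSO as 100% | Replicates: One well per compound | Doses: 5.6 µM nominal single concentration | Detection: Epi-absorbance fluorescence, 480 nm excitation, 530 nm emission | Incubation: 25 °C, 15 min preincubation, 25 min reaction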
# aSyn UTR inh: MLPCN primary screen, SNCA 5' untranslated region | alpha-synuclein 5'UTR reporter, inhibitor activity | inhibition, % (tested at 7.5 µM) | 300,000 compounds, 0.82% hits | AID 1813, 2009; in the data active means inhibition above about 60%;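 further: H4 neuroglioblastoma cells stably carrying SNCA 5'UTR luciferase fusion; 0% = DMSO wells and 100% = positive control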
# Mdm2-MdmX inh: inhibitors of human Mdm2-MdmX association, primary screen, cell-based, luminescence, split luciferase, SaOS-2, uHTS; inhibition, % at 8 µM; 330,000 compounds, 3% hits; SaOS-2 split-luciferase Mdm2/MdmX complementation; Protein Mdm4 (Homo sapiens) + E3 ubiquitin-protein ligase Mdm2 (Homo sapiens), …;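 active means inhibition of at least 50% at 8 µM in the primary screen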
# Jurkat NFkB inh: inhibitors of induced NF-kB luciferase reporter, primary screen, TCR NF-kB activation inhibitor project, cell-based, luminescence, uHTS; Jurkat, PMA/ionomycin-induced NF-kB luciferase reporter; inhibition, % at 4 µM; 330,000 compounds, 0.53% hits; AID 435003, 2010; in the data active means inhibition above about 50%
# 697 NFkB inh: inhibitors of PMA/ionomycin-induced NF-kB reporter, 697 cells, primary screen, B-cell NF-kB inhibitor project, cell-based, luminescence, uHTS; 697 B-cell NF-kB luciferase reporter, 16 h; 330,000 compounds, 0.33% hits; inhibition, % at 4 µM; in the data active means inhibition above about 35%
# VIM-2 inhibitor: VIM-2 metallo-beta-lactamase inhibitors, primary screen, biochemical, epi-absorbance readout, Pseudomonas aeruginosa enzyme; purified VIM-2, nitrocefin hydrolysis, epi-absorbance fluorescence; inhibition, % at 5.6 µM; 290,000 compounds, 0.89% hits; AID 1527, 2009;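 active means inhibition above the mean of all tested compounds plus 3 SD, cutoff set per screening run, cut at about 7.5% in these data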;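 further: red hydrolysis product quenches plate fluorescence so inhibitors raise well fluorescence; 0% = enzyme with DMSO and 100% = DMSO without enzyme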
# Mdm2 MdmX conf: Mdm2-MdmX complex disruptors, retested hits, confirmation, luminescence, single concentration | shares compounds with Mdm2-MdmX inh | inhibition, % at 8 µM | Mdm2-MdmX binding, luminescent assay | 10,000 compounds, 55% hits; in the data active means inhibition above about 40%
# Full FLuc ctr: full-length luciferase signal inhibition, confirmation, counter-screen for Mdm2/MdmX interaction inhibitor project, cell-based, single concentration, SaOS-2; 6,200 compounds, 77% hits; AID 504607, 2011; SaOS-2 full-length luciferase counterscreen, luminescence; inhibition, % at 8 µM; shares compounds with Mdm2-MdmX inh;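 active means mean inhibition at 8 µM reaching about 37%, which flags the compound as non-specific, limit read from the data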;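 further: p53-null SaOS-2 cells with luciferase driven by a doxycycline-inducible promoter; compound on cells about two nights before reading with doxycycline added after day one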
# The depositor's hits bear a star; . = no result shown. Compounds with a hit are over-represented: about 4.7% of the library has one in this group of screens.
SMILES,IMP-1 inhibitor,aSyn UTR inh,Mdm2-MdmX inh,Jurkat NFkB inh,697 NFkB inh,VIM-2 inhibitor,Mdm2 MdmX conf,Full FLuc ctr
Cc1cc(C(=O)OCC(=O)Nc2ccc(F)cc2[N+](=O)[O-])c2ccccc2n1,-1,6,52*,0,5,0,51*,100*
COC(=O)c1c(C)[nH]c(-c2csc(N)n2)c1C,-3,-6,65*,17,0,-4,61*,85*
COc1ccc(OC)c(-c2nnc3n2N=C(c2ccc(OC)c(OCC4CC4)c2)CS3)c1,.,.,80*,-6,-2,.,68*,68*
CCOc1ccc(-n2c(=O)c3sccc3n(CC(=O)NCC3CCCO3)c2=O)cc1 (configuration not stated),-4,-28,8,0,12,-2,.,.
O=C(CSc1nc(-c2ccccc2)c(-c2ccccc2)[nH]1)NCc1ccco1,-3,12,53*,19,-2,-1,56*,73*
CC(=O)Nc1ccc(S(=O)(=O)c2ccc(N)cc2)cc1,-2,-11,16,11,-9,-1,.,.
COCCN(Cc1ccc(F)cc1)C(=O)c1cc2ccccc2oc1=O,-3,-18,0,5,6,-2,.,.
COc1cc(Nc2c3c(nc4ccccc24)CCCC3)cc(OC)c1OC,-2,0,68*,33,22,1,64*,76*
O=C(CNc1ccccc1)N/N=C/c1c(O)ccc2ccccc12,-4,69*,84*,23,-1,-3,79*,27
O=C(Nc1cccc(-c2cccc(Cl)c2)c1)C1CCN(Cc2ccccn2)CC1,0,1,37,0,-13,-5,.,.
COc1ccc(NC(=O)c2cc(-c3ccncc3)nc3ccc(Br)cc23)cc1OC,-3,19,97*,-2,-4,-2,11,.
O=C1C=CC(=O)N1CCNc1ncc(C(F)(F)F)cc1Cl,-3,10,63*,8,4,-3,68*,53*
CSCC[C@H](NC(=O)COc1cc2c(c3oc(=O)c(C)c(C)c13)CCC(C)(C)O2)C(=O)O,-2,2,-22,-7,11,3,.,.
O=C(NC12CC3CC(CC(C3)C1)C2)c1ccc(-c2cccc(Cl)c2)o1,-5,-133,28,-138,-166,-1,.,.
CCn1c(Cl)c(C=O)s/c1=N\S(=O)(=O)c1ccccc1,-3,-55,100*,5,-81,-3,98*,51*
CCN(CC(=O)NC1CCS(=O)(=O)C1)c1ccc([N+](=O)[O-])cc1C#N (configuration not stated),.,.,-20,-15,-16,.,.,.
CN1CCCN(C2C3CC4CC(C3)CC2C4)CC1 (configuration not stated),-2,6,-9,-12,-18,-1,.,.
N#CCS(=O)(=O)c1ccccc1,0,-15,-5,-11,-5,2,.,.
COc1ccc(/C=C2\COc3ccccc3C2=O)c(OC)c1,-1,-140,59*,7,-67,-1,34,76*
COc1ccccc1C(=O)NC(=Nc1nc2ccccc2o1)NC(=O)c1ccccc1OC,-3,-92,88*,-26,-9,-4,55*,88*
Cc1ccc2nc(N(CCN(C)C)C(=O)/C=C/c3cccs3)sc2c1,0,10,32,2,-2,-1,.,.
CCOC(=O)c1c(C)nc2sc3c(=O)n(-c4ccc(C(C)=O)cc4)nnc3c2c1-c1ccc(Cl)cc1,1,19,72*,11,2,0,50*,49*
CCCCC(=O)NC(c1ccco1)c1c(O)ccc2ccccc12 (configuration not stated),-4,27,22,6,6,0,.,.
COC(=O)Nc1ccc(S(=O)(=O)N2CCCc3cccc(O)c32)cc1,-2,-12,55*,46,-33,-2,52*,63*
Cc1ccccc1N1CC(C(=O)N2CC(C)OC(C)C2)CC1=O (configuration not stated),-1,2,-5,9,14,-1,.,.
SMILES,IMP-1 inhibitor,aSyn UTR inh,Mdm2-MdmX inh,Jurkat NFkB inh,697 NFkB inh,VIM-2 inhibitor,Mdm2 MdmX conf,Full FLuc ctr
CN(C)c1ccc(-c2cc(O)c3ncccc3c2)cc1,.,.,92*,0,-40,.,84*,50*
COc1cccc(/C=N/NC(=O)c2cc(-c3ccccn3)nc3ccccc23)c1O,.,.,76*,21,-49,.,60*,40*
C[C@@H]1CN([C@H](C)CO)C(=O)c2cc(NC(=O)Nc3ccc(C(F)(F)F)cc3)ccc2O[C@H]1CN(C)S(=O)(=O)c1ccccc1,.,.,74*,0,22,.,30,.
CC1CCN(C(=O)COC(=O)CCCN2C(=O)c3cccc4cccc(c34)C2=O)CC1,0,17,11,5,-37,2,.,.
COc1ccc(-c2cc(-c3cccnc3)c(C#N)c(N)n2)cc1,-2,48,73*,5,-16,-4,9,.
Cc1ccccc1N1C(S)=C(C#N)C(=O)NC1c1ccco1 (configuration not stated),1,-14,-5,4,0,1,.,.
COC(=O)c1ccc(C2c3[nH]c4ccccc4c3C[C@H]3C(=O)N(C4CCN(Cc5ccccc5)CC4)CC(=O)N23)cc1 (some centres not stated),-3,13,16,-21,7,-2,.,.
NS(=O)(=O)c1ccc(N2N=C(c3ccc(Br)cc3)CC2c2ccc(F)cc2)cc1 (configuration not stated),-1,32,72*,-1,6,-1,39,75*
COc1cc(CNC(C)c2ccccc2)cc(Br)c1OCc1ccccc1 (configuration not stated),-4,-13,28,4,2,-3,.,.
CC(C)C(NC(=O)c1c(F)cccc1F)C(=O)N1CCN(S(=O)(=O)/C=C/c2ccccc2)CC1 (configuration not stated),.,.,27,0,-12,.,.,.
CN1C(=O)/C(=C/c2cc(N=Nc3ccccc3)ccc2O)SC1=S,-3,10,92*,2,11,-2,47*,53*
O=C(NCCN1CCOCC1)c1cc(-c2ccc(Br)cc2)on1,-1,-27,-3,4,18,0,.,.
